High-throughput results (PubChem BioAssay)
Sampled rows, rich in hits. Any-hit rate of the full collection: about 5.8%.
p47phox inh: blocks human p47phox regulatory protein of NADPH oxidases. AID 1274. inhibition, % at 24.7 µM. P14598. 220,000 tested, 0.53% active. p47phox/p22phox peptide binding, fluorescence polarization, 2 h;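 active = inhibition above about 30%, limit read from the data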;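 also: 0% = p47phox with labelled peptide and 100% = labelled peptide alone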
Target sequence (P14598 whole entry, looked up): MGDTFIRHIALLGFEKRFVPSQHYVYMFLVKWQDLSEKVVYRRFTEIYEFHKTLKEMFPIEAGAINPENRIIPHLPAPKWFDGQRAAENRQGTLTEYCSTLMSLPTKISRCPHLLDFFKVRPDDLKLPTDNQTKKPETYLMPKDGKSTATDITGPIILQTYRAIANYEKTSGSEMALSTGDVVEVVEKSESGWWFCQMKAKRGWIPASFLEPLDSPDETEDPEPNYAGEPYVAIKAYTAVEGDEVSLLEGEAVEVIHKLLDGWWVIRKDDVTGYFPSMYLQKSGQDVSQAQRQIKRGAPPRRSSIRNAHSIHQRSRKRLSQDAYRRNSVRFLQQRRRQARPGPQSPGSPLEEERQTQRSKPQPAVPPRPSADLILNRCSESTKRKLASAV
KCC2 mod: modulates chloride dependent transport by human KCC2; KCC2 cells, thallium flux FluoZin-2 fluorescence; 190,000 tested, 2.2% active; Q9H2X9; B-score of Tl+ flux slope (higher = more flux/activation; lower = inhibition) at 10 µM;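 active = thallium flux slope and its plate-corrected score both differing from the plate sample mean at a set confidence after two filtering rounds, in either direction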;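 also: slope of fluorescence scaled to starting intensity during 10 to 20 s after thallium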
RBBP9 inh: blocks human serine hydrolase RBBP9; inhibition, % at 7.94 µM; recombinant RBBP9, FP-Rh probe fluorescence polarization; AID 1515; 220,000 tested, 0.2% active; O75884;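 active = inhibition above the campaign mean of all tested compounds plus 3 SD, cut at about 14% in these data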;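 also: plate controls were DMSO wells with RBBP9 for no effect and wells lacking RBBP9 protein for full effect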
Target sequence (O75884 whole entry, looked up): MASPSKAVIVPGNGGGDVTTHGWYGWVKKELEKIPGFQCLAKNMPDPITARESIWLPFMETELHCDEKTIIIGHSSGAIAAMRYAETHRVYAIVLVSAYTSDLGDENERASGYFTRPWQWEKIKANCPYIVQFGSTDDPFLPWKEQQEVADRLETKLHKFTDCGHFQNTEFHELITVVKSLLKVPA
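System: RBBP9 protein / Buffer or medium: Tris/NaCl buffer pH 8.0 with 0.1% Pluronic / Probe or stimulus: Serine-hydrolase probe FP-Rh, 375 nM pre-mixing / Dosing: 7.94 µM single dose, 0.794% DMSO / Times: enzyme-compound preincubation 30 min, then probe labeling 45 min, 25 °C / Technique: fluorescence polarization (mP), excitation 525 nm, emission 598 nm / Replication: singlicate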
ROMK primary: modulators of human ROMK potassium channel; Tet-inducible ROMK, thallium flux fluorescence; actives lie on both sides; B-score at 10 µM; 130,000 tested, 2% active; AID 1918;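 active = signal ratio slope over the read window, or its plate-corrected B-score, at least 3 SD from the plate mean, either direction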;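 also: B-score of the F/F0 ratio slope over 7 to 12 s after thallium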
WT yeast gro inh: growth inhibition of WT yeast, mitochondrial fusion screen; mitochondrial fusion phenotypic screen, WT strain; inhibition, % at 10 µM; 190,000 tested, 2.1% active; AID 1362; in the data active = inhibition above about 58%; tested in S. cerevisiae
14-3-3 Bad inh: disrupts binding of bovine 14-3-3 zeta to phospho-Bad peptide | TR-FRET 14-3-3zeta/Dy647-pBad peptide displacement, 1 h | inhibition, % at 21.7 µM | P63103 | 220,000 tested, 0.71% active;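 active = inhibition above about 70%, limit read from the data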;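 also: 0% = full 14-3-3 plus peptide FRET controls and 100% = background without 14-3-3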
* marks the source's active call; other numbers are inactive results; / = no result given; [ ] = another dose, or the depositor's remark.

SMILES	p47phox inh	KCC2 mod	RBBP9 inh	ROMK primary	WT yeast gro inh	14-3-3 Bad inh
Cc1ccc(C(C)(C)C)c(OCCCn2ccnc2)c1	-24	1	-1	-2	66*	26
COCC(=O)N1CCCC(C(=O)c2ccc(-c3ccccc3)c(F)c2)C1 (centres undefined)	-6	-3	6	0.85	59*	3
Cc1cc(N=Cc2cc(Cl)ccc2O)no1	-13	-2.1	-10	/	58*	-5
CCn1ncc(Br)c1C(=O)Nc1ccccc1OC	2	-1.6	0	-0.18	-21	-9
CCNC(=S)N(CCc1c(C)[nH]c2ccc(Cl)cc12)Cc1ccco1	-10	-4.4	-7	1	78*	9
Cc1[nH]c(=O)[nH]c(=O)c1S(=O)(=O)N1CCCC(C(=O)NCCC2=CCCCC2)C1 (centres undefined)	-9	0.16	2	-0.14	-6	-18
COc1cccc(C(C)NC(=O)Nc2ccccc2Cl)c1 (centres undefined)	-6	-1.3	-4	-0.42	-1	-2
N=C1C(c2ccccc2)=C(O)CN1c1cccc(S(=O)(=O)N2CCOCC2)c1	-8	0.021	-8	/	/	7
Cc1ccc(S(=O)(=O)n2c3ccc(Cl)cc3c3nc(C)sc32)cc1	-17	0.0039	-7	0.14	64*	0
COc1cccc(CN(C)CC(=O)Nc2ccccc2C(C)C)c1	0	-1	0	0.42	22	40
CCN(CC(=O)NCc1cccs1)c1ccc(S(=O)(=O)N2CCN(C)CC2)cn1	-22	/	-5	/	/	4
O=C(C(=O)N1CCCc2ccccc21)N1CCCc2ccccc21	0	-0.039	-9	-0.86	13	12
CCOc1ccc(N/C=C/C(=O)c2ccc3ccccc3c2)c([N+](=O)[O-])c1	15	0.075	2	/	-2	3
CCC(=O)c1c[nH]c(C(=O)NCc2cccnc2)c1	-9	0.0069	-1	-0.94	8	80*
COc1ccccc1NC(=S)N(Cc1ccc(C)cc1)Cc1cccnc1	-4	-1.2	-1	1.5	74*	-6
Cc1ccc2nc(-c3ccc(NC(=S)NC4CC(C)(C)NC(C)(C)C4)cc3)sc2c1	22	-2.3	-5	-0.047	60*	93*
COc1ccc2nc(NC(=O)c3cccc(-c4cc5ccccc5oc4=O)c3)sc2c1	39*	1.4	-4	/	3	69
CCCn1c(N)c(NCCN2CCOCC2)c(=O)n(CC(=O)NCc2ccccc2)c1=O	3	0.64	0	0.28	-5	-8
CC[n+]1c(/C=C2/C=C(C)CC(C)C2)sc2ccccc21 (centres undefined)	-29	0.76	-5	/	-2	-12
CCN1CCN(c2ncnc3c2c(-c2ccccc2)cn3-c2ccc(F)cc2)CC1	-3	0.5	-13	-0.11	26	-1
Cc1ccc(NC(=S)Nc2ccc(OC(F)F)c(Cl)c2)cc1Cl	-37	0.93	4	1.4	73*	-10
Cc1ccc(-n2c(-c3ccco3)n[nH]c2=S)cc1	-3	0.87	-4	0.48	3	-2
O=[N+]([O-])c1ccc(C(=Nc2cccc3ccccc23)N2CCOCC2)cc1	-11	/	-6	/	21	97*[fluorescence artefact?]
CC(C)NC(=S)Nc1ccc2nc3n(c(=O)c2c1)CCCCC3	-4	0.62	-4	0.041	-19	-13
CCOC(=O)C1CCCN(C(=O)CN2C(=O)/C(=C/c3ccc(OC)cc3)Oc3ccccc32)C1 (centres undefined)	-7	-1.5	-1	-0.41	59*	-30
SMILES	p47phox inh	KCC2 mod	RBBP9 inh	ROMK primary	WT yeast gro inh	14-3-3 Bad inh
Cc1cc(C(F)F)n2nc(C(=O)Nc3sc4c(c3C(N)=O)CCC4)nc2n1	-12	0.054	-9	/	-7	0
CCOC(=O)CNC(=O)N1CCCC(C(=O)c2cccc(Cl)c2)C1 (centres undefined)	1	1.2	-10	0.49	-5	-3
COc1ccc(OC)c(NS(=O)(=O)Cc2ccccc2)c1	8	/	3	/	-3	87*[fluorescence artefact?]
Cc1ccc(/C=N/n2c(-c3cccs3)n[nH]c2=S)cc1	-9	30*	-9	/	21	-1
Cc1cc(C)c(S(=O)(=O)Nc2ccc3c(c2)CCC3)c(C)c1	8	-1.9	-16	-0.014	77*	10
CCC(C)c1ccc(NC(=S)NC2CCN(Cc3ccccc3)CC2)cc1 (centres undefined)	-5	0.025	-1	/	75*	-11
O=C(Oc1ccccc1)n1c(=S)oc2ccccc21	0	0.94	-5	/	-3	39
CCOC(=O)c1c(CN2CCOCC2)n(-c2ccccc2)c2cc(Br)c(OC)cc12	-13	1	-9	-0.097	73*	1
CCc1ccc(-c2cc(C(=O)N3N=C(C(F)F)CC3(O)C(F)F)c3ccccc3n2)cc1 (centres undefined)	-4	-0.55	-6	/	80*	-8
Cc1oc2ccc(OC(=O)c3cccs3)cc2c1C(=O)OC(C)C	-4	-0.54	-6	0.77	71*	-1
CCOC(=S)NC(=O)c1sc2ccccc2c1Cl	-5	74*	-6	/	-14	-3
Cc1cc(N/N=C2\CC(C)CC(C)(C)C2)nc2ccccc12 (centres undefined)	-12	1.1	-6	-0.81	76*	1
COc1ccccc1N1CCN(C(=O)Oc2ccccc2)CC1	-5	/	-4	0.92	/	15
CCC(C)NC(=S)Nc1ccccc1 (centres undefined)	-3	-0.062	2	-0.65	/	-4
O=C(C1CCCN(S(=O)(=O)c2cccnc2)C1)N1CCN(c2ccccn2)CC1 (centres undefined)	-7	-1.3	-5	/	-2	1
CCOC(=O)N/N=C/c1c(F)cccc1F	-2	-0.14	-2	-0.44	-6	-1
CNC(=S)NCCC(c1ccccc1)c1ccccc1	-15	-0.021	-7	-0.39	67*	-12
Cc1ccc(NC(=O)CCSc2nc(C)cc(C)n2)cc1	-7	0.002	0	/	/	5
CCCn1c(N)cc(=O)n(CCC)c1=O	-7	-0.66	-4	0.68	-6	-8
CN(C)/C=N/C(=S)Nc1ccccc1Cl	-8	0.26	-1	-0.33	18	10
COc1ccc(/C=C/C(=O)NC(=S)NNC(=O)c2cc(OC)c(OC)c(OC)c2)cc1OC	-3	-0.42	0	/	/	-4
Cn1nc(C(=O)OCC(=O)Nc2sccc2C(N)=O)c2ccccc2c1=O	-14	-0.66	-3	/	/	-6
O=C(Cc1ccc([N+](=O)[O-])cc1)Nc1ccc(Cl)cc1	77*	1.5	-3	-1.3	8	-2
CC(C)OCCCNC(=O)c1ccc(Br)cc1	5	0.64	1	/	1	-2
Cc1ccc(NC(=O)CCC(=O)OCC(=O)c2ccc(Oc3ccc([N+](=O)[O-])cc3)cc2)cc1C	-19	0.26	4	0.24	66*	6
